This note sets out measurements from ChEMBL document CHEMBL1132453, “Heteroarotinoids inhibit head and neck cancer cell lines in vitro and in vivo through both RAR and RXR retinoic acid receptors” (J Med Chem, 1999).

The subject of assay [1] is SCC-2 (Homo sapiens). The assay can be described thus: Inhibition of SCC-2 cell proliferation. Further details: concentration or dose not given beside the values.
The subject of assay [2] is SCC-38 (Homo sapiens). Briefly: Inhibition of SCC-38 cell proliferation. Further details: concentration or dose not given beside the values.
The target in assay [3] is T1, Retinoic acid receptor beta (Homo sapiens, UniProt P10826).
T1 sequence (P10826 whole entry): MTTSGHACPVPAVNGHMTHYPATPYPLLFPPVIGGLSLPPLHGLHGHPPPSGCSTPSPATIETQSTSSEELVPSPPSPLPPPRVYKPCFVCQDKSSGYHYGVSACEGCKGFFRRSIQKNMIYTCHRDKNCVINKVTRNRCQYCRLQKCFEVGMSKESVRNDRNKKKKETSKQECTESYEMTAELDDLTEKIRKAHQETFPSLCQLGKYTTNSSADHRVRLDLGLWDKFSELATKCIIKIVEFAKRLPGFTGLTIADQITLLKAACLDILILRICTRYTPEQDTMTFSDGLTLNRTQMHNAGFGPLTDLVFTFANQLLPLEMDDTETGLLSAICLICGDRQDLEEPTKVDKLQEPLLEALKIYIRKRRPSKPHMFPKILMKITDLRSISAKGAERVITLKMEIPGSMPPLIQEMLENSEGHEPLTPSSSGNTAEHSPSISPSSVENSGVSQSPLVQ
Briefly: Transcriptional activation in CV-1 cells expressing human Retinoic acid receptor RAR beta. The class given is cell-based. The method in brief:
(§1)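 CV-1 cells were plated at 7.5 × 10^4/well and transfected 24 h later (FuGENE6). Each well got a receptor vector (human RARα/β/γ in pECE or mouse RXRα/β/γ in pSG5), a βRARE-tk-CAT reporter and a β-actin-βGal control. After 16-18 h, ligand was added in 10-fold steps from 10^-10 to 10^-5 M (0.01% DMSO) for 24 h. CAT was measured by ELISA and normalised to βGal. Triplicates, repeated at least twice.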

The target in assay [4] is T2, Retinoic acid receptor RXR-gamma (Mus musculus, UniProt P28705).
T2 sequence (P28705 whole entry): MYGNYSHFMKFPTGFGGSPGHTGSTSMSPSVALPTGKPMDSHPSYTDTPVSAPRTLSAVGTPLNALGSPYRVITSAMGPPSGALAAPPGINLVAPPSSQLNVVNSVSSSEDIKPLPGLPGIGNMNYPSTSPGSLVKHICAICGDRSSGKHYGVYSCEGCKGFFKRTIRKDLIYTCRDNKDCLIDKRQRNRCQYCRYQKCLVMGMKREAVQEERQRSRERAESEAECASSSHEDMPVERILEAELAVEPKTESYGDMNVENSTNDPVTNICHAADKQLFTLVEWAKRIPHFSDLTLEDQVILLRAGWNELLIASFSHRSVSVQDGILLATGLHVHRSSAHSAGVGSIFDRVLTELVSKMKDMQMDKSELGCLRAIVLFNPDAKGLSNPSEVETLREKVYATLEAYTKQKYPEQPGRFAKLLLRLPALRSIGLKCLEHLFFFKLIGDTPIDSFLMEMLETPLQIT
Briefly: Transcriptional activation of CV-1 cells expressing murine Retinoid X receptor RXR gamma. The format is cell-based. The method in brief:
as §1

Assay [5] concerns the target T3, Retinoic acid receptor alpha (Homo sapiens, UniProt P10276).
T3 sequence (P10276 whole entry): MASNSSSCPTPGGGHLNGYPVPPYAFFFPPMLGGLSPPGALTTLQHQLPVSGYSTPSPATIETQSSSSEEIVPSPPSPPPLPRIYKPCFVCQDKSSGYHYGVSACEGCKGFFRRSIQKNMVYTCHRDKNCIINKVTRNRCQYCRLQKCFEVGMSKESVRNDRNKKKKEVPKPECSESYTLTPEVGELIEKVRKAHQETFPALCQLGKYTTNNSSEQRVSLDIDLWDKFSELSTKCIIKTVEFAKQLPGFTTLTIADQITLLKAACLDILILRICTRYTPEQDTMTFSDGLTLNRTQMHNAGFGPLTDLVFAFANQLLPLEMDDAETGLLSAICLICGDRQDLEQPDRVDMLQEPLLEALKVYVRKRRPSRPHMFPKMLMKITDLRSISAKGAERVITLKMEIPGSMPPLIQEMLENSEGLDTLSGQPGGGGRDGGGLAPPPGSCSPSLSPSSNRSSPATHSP
The assay can be described thus: Transcriptional activation in CV-1 cells expressing human Retinoic acid receptor RAR alpha. The class given is cell-based. The method in brief: as §1

Assay [6] addresses T4, Retinoic acid receptor gamma (Homo sapiens, UniProt P13631).
T4 sequence (P13631 whole entry): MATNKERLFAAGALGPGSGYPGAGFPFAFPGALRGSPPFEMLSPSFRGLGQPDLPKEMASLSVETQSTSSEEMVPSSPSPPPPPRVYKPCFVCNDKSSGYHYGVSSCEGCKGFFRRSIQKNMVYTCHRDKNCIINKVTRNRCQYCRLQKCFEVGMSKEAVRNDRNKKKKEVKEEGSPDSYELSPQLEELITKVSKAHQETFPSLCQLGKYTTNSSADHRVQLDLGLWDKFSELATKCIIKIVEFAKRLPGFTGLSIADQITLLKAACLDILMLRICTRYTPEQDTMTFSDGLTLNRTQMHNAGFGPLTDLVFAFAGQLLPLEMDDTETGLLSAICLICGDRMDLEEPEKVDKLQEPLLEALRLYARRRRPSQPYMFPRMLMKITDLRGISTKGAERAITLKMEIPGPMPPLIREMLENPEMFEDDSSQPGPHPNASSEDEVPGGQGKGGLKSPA
Briefly: Transcriptional activation in CV-1 cells expressing human Retinoic acid receptor RAR gamma. The class given is cell-based. In short, it runs like this: as §1

Assay [7] addresses T5, Retinoic acid receptor RXR-alpha (Mus musculus, UniProt P28700).
T5 sequence (P28700 whole entry): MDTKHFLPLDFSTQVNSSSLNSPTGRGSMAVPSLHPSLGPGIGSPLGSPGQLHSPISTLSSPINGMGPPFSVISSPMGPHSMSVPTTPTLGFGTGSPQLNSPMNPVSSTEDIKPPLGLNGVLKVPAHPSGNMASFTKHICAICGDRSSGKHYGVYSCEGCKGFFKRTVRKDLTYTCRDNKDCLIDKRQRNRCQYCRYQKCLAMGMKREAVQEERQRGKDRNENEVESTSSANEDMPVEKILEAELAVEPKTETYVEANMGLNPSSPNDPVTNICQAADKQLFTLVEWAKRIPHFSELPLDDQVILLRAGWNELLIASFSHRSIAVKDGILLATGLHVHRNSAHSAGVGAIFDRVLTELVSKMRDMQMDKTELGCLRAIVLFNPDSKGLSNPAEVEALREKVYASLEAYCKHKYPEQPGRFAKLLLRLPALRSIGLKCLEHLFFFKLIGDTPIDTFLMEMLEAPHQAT
Briefly: Transcriptional activation of CV-1 cells expressing murine Retinoid X receptor RXR alpha. The class given is cell-based. The method in brief:
as §1

In assay [8] the target is T6, Retinoic acid receptor RXR-beta (Mus musculus, UniProt P28704).
T6 sequence (P28704 whole entry): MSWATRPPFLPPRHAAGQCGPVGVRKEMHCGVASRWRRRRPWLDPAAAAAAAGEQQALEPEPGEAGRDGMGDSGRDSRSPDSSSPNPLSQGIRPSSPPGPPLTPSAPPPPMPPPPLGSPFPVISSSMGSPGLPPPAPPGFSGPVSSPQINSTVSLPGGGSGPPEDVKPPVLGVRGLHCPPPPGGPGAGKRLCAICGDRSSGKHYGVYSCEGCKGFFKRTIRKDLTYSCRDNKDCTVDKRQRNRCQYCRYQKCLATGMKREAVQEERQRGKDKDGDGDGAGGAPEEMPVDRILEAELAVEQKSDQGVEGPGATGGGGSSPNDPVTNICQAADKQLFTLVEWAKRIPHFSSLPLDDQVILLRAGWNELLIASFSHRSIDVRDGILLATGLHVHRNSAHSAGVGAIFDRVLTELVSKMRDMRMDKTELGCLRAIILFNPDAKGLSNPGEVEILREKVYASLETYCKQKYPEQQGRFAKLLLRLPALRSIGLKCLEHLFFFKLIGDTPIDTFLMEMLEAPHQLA
Briefly: Transcriptional activation of CV-1 cells expressing murine Retinoid X receptor RXR beta. The format is cell-based. The method in brief: as §1

In assay [9] the test system is SCC-2 (Homo sapiens). Briefly: Inhibition of SCC-2 cell proliferation.
The test system of assay [10] is SCC-38 (Homo sapiens). The assay can be described thus: Inhibition of SCC-38 cell proliferation.

By Inhibition is commonly meant the relative decrease from the control value, in per cent. Consider `CCOC(=O)c1ccc(OC(=O)c2ccc3c(c2)C(C)(C)CCN3C(C)C)cc1`, for which the Inhibition in the assay with SCC-2 (Homo sapiens) [1] came to 5%; with SCC-38 (Homo sapiens) [2] it was 15%.

`C/C(=C\c1ccc(C(=O)O)cc1)c1ccc2c(c1)C(C)(C)CO2`: the Inhibition with SCC-2 (Homo sapiens) [1] and in the assay with SCC-38 (Homo sapiens) [2] was 1% each time.

With `CCCCCCCCC1CCc2cc(/C(C)=C/c3ccc(C(=O)OCC)cc3)ccc2S1` (centres undefined), the Inhibition in the assay on SCC-2 (Homo sapiens) [1] was determined as 10%; with SCC-38 (Homo sapiens) [2], 17%.

For the compound `CCOC(=O)c1ccc(OC(=O)c2ccc3c(c2)C(C)(C)CCO3)cc1`, the Inhibition with SCC-2 (Homo sapiens) [1] is recorded as -6%; with SCC-38 (Homo sapiens) [2], 13%.

Consider `COC(=O)c1ccc(C(=O)Oc2c(C)cc3c(c2C)C(C)(C)C=C(C)O3)cc1`, for which the figures for the Inhibition in the assay on SCC-2 (Homo sapiens) [1] and with SCC-38 (Homo sapiens) [2] were 15% and -8%, respectively.

Regarding `COC(=O)c1ccc(N(OC)C(=O)c2ccc3c(c2)C(C)(C)CCO3)cc1`, the Inhibition is recorded as 3% with SCC-2 (Homo sapiens) [1] and 17% in the assay with SCC-38 (Homo sapiens) [2].

Consider `COC(=O)c1ccc(C(=O)Oc2c(C)cc3c(c2C)C(C)(C)CC(C)(C)O3)cc1`, for which the values for the Inhibition in the assay with SCC-2 (Homo sapiens) [1] and in the assay with SCC-38 (Homo sapiens) [2] were -1% and 9%, respectively.

For `CCOC(=O)c1ccc(OC(=O)c2cc3c(cc2OC)C(C)(C)COC3(C)C)cc1`, the Inhibition in the assay with SCC-2 (Homo sapiens) [1] stood at 52%; with SCC-38 (Homo sapiens) [2], 6%.

Turning to `CCOC(=O)c1ccc(OC(=O)c2cc3c(cc2OC)C(C)(C)CCC3(C)C)cc1`, the Inhibition was determined as 15% in the assay with SCC-2 (Homo sapiens) [1] and 12% with SCC-38 (Homo sapiens) [2].

Broadly, the EC50 is the concentration giving half of the maximal effect. In the case of `COC(=O)c1ccc(C(=O)Nc2ccc3c(c2)C(C)(C)CC(C)(C)S3)cc1`, the EC50 in assay [3] was determined as 1000 nM; in [4], 302 nM; in assay [5], 225 nM; in [6] it was 152 nM; in [7], 84 nM; in assay [8] it was 1000 nM. The values for the Inhibition with SCC-2 (Homo sapiens) [9] and in the assay with SCC-38 (Homo sapiens) [10] were 64% and 37%, respectively.

For `CCOC(=O)/C=C(C)/C=C/C=C(\C)c1ccc2c(c1)OCCO2`, the Inhibition is recorded as -33% with SCC-2 (Homo sapiens) [1] and -2% in the assay with SCC-38 (Homo sapiens) [2].

With `CCOC(=O)c1ccc(OC(=O)c2cc3c(cc2C)N(C)CCC3(C)C)cc1`, the Inhibition turned out to be 9% with SCC-2 (Homo sapiens) [1] and 7% in the assay with SCC-38 (Homo sapiens) [2].

With `CC1(C)CCOc2ccc(C(=O)Oc3ccc(/C=N/N=C(/N)S)cc3)cc21`, the EC50 was > 10000 nM in assay [3]; 1900 nM in assay [4]; > 10000 nM in assay [5]; > 10000 nM in [6]; 294 nM in assay [7]; 84 nM in assay [8]. The Inhibition in the assay with SCC-2 (Homo sapiens) [1] is recorded as 19%; in the assay with SCC-38 (Homo sapiens) [2], 18%.

For `CC(/C=C/C=C(\C)c1ccc2c(c1)C(C)(C)CCS2)=C\C(=O)O`, the Inhibition in the assay with SCC-2 (Homo sapiens) [1] was 2%; with SCC-38 (Homo sapiens) [2], 1%.

On to `CCOC(=O)c1ccc(OC(=O)c2ccc3c(c2)C(C)(C)CCN3C)cc1`, for which the Inhibition is recorded as 12% in the assay with SCC-2 (Homo sapiens) [1] and 13% in the assay with SCC-38 (Homo sapiens) [2].

For the compound `CC1=C(/C=C/C(C)=C\C=C\C(C)=C\C(=O)O)C(C)(C)CCC1` [ALITRETINOIN], the Inhibition in the assay with SCC-2 (Homo sapiens) [1] is on record as 13%; in the assay with SCC-38 (Homo sapiens) [2], 10%.
